A selection: hits, their analogues and other compounds. The true share with any hit is near 1.7%.
PABP FP inh: PABP poly(A) RNA binding inhibitors, primary screen, biochemical, fluorescence polarization, uHTS; Polyadenylate-binding protein 1 (Homo sapiens), P11940; AID 2014, 2009; inhibition, % at 35 µM; actives 1% (n = 290,000);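 note: calls also rest on retests at 20 µM and on dose response follow-up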
eIF4H FP inh: human eIF4H binding inhibitors, primary screen, translation initiation inhibitor project, biochemical, uHTS, fluorescence polarization; eIF4H fluorescence polarization binding assay; AID 2012, 2009; inhibition, % at 35 µM; actives 0.94% (n = 290,000);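 note: calls also rest on retests at 20 µM and on dose response follow-up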
MT1-MMP act inh: blockers of MT1-MMP proenzyme processing, primary screen, HT1080 RFP-PRO-GFP cells, GFP/RFP fluorescence | Matrix metalloproteinase-14 (Homo sapiens), P50281 | GFP/RFP ratio fluorescence, overnight; percent of plate control window, DMSO zero | GFP/RFP ratio change, % at 20 µM | actives 0.061% (n = 360,000);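 active = GFP/RFP ratio change of at least 30% with cell ATP level not reduced by more than half and red fluorescence within 50% of control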
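Material: RFP-PRO-GFP reporter HT1080 cells. Dosing: single-point 20 µM compound, 1% DMSO. Controls: DMSO and RFP-L50D-GFP cell wells. Timing: cells overnight before dosing, compound overnight, 37 °C, 5% CO2. Measure: GFP/RFP fluorescence ratio.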
PABP1 MLLE inh: inhibitors of PABP1 MLLE–PAM2 peptide binding, primary screen, biochemical, fluorescence polarization, FITC-PAM2, GST-MLLE | inhibition, % at 20 µM | actives 0.36% (n = 360,000) | AID 588489, 2011; in the data active = inhibition above about 35%, passing the limit was not always enough;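 note: plate controls were DMSO wells with GST-MLLE for no effect and wells lacking GST-MLLE protein for full effect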
SKN-1 inh: suppressors of acrylamide-induced Pgst-4::GFP reporter in worms, primary screen, SKN-1 inhibitor project, whole organism, uHTS, GFP/RFP fluorescence ratio, strain VP596; C. elegans VP596 Pgst-4::GFP/RFP ratio, 24 h; inhibition, % at 21.8 µM; actives 0.49% (n = 360,000);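 active = interference check ratio from 0.5 to 1.5 plus GFP to RFP signal ratio inhibition reaching or exceeding a fixed threshold, cut at about 30% in these data, passing the limit was not always enough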
* marks the source's active call; other numbers are inactive results; i = inactive; u = inconclusive; x = no result shown; + = active, no number. Unless noted, the rule behind the calls is not given here.

SMILES | PABP FP inh | eIF4H FP inh | MT1-MMP act inh | PABP1 MLLE inh | SKN-1 inh
NC(=O)C1CCCN(C(=O)NC2CCCCC2)C1 (stereo not given) | 4.5 | -2.1 | 1.2 | 0.1 | 40.0*
CCOC(=O)C1CCN(C(=O)c2ccc(S(=O)(=O)Nc3ccccc3Cl)cc2)CC1 | x | x | 8.9 | 4.7 | 3.6
Cc1cccc(NC(=O)CN2C(=O)N/C(=C\c3ccc(-c4cccc(C(=O)O)c4)o3)C2=O)c1 | 72.0* | 79.2* | 3.0 | -0.6 | -9.4
O=C(COc1ccccc1Cl)Nc1ccccc1C(=O)N1CCCCC1 | -11.0 | -17.1 | 0.7 | -1.1 | -5.8
COCCN(CCOC)C(=O)c1ccc(CSc2nc3ccccc3s2)cc1 | 2.5 | -5.1 | 4.6 | 10.9 | 1.6
CCN(CC)S(=O)(=O)c1cccc2cccnc12 | 6.4 | 4.2 | 2.2 | -8.5 | -0.3
CCc1cc2c(NCC(=O)O)ncnc2s1 | 2.0 | 68.3 | 1.3 | -2.0 | 8.3
CCOC(=O)C1CCN(C(=O)c2ccc3c(c2)S(=O)(=O)c2ccccc2C3=O)CC1 | -1.3 | -2.2 | 3.4 | -10.5 | 35.9*
C[C@H]1[C@H](NC(=O)C(=NOC(C)(C)C(=O)O)c2csc(N)n2)C(=O)N1S(=O)(=O)O | x | x | -0.3 | -6.0 | -7.0
CC(C)CCN1C(=O)c2ccc(C(=O)Nc3ccc(O)cc3C(=O)O)cc2C1=O | 55.1* | 81.1* | 0.3 | 1.7 | -4.4
CCOC(=O)C1=C(C)N=c2s/c(=C\c3ccc(OCC(=O)O)cc3)c(=O)n2C1c1ccccc1 (stereo not given) | 9.9 | 21.5 | -2.8 | -68.5 | 16.5
CC(=O)N1/C(=C/c2ccc(N(C)C)cc2)C(=O)c2ccccc21 | -4.3 | -2.2 | 5.5 | -115.2 | 35.3*
Cc1ccccc1N1C(=O)C2CCCN2C1=S (stereo not given) | x | x | -1.0 | 9.7 | 1.1
Cc1oc2c(cc(NS(=O)(=O)c3ccc(C(C)C)cc3)c3ccccc32)c1C(=O)O | 64.1* | 66.2* | -14.5 | 126.2 | 4.2
O=C1CC(=O)NC(SCC(=O)Nc2ccccc2[N+](=O)[O-])=N1 | 59.8* | 78.4* | 0.2 | 10.0 | 13.9
CCc1csc(CNC(=O)C2CCC(=O)N(Cc3cccc(F)c3)C2)n1 (stereo not given) | -16.7 | -6.9 | -1.3 | 6.7 | 7.3
COc1ccc2c3c(ccc2c1)C(=O)/C(=C/O)CC3 | x | x | -1.6 | 43.4* | 20.3
Nc1cccc2nc3ccccc3cc12 | -0.7 | 4.3 | 0.2 | 10.9 | 7.7
O=C(Nc1ccc(F)cc1Cl)C1=COCCO1 | x | x | 2.7 | 13.6 | -19.9
Fc1ccc(-c2nc3c(Cl)cc(C(F)(F)F)cn3c2Cl)cc1 | 2.1 | u | -4.3 | 42.7* | 16.9
CC(=O)Nc1ccc(SCC(=O)NC(=O)c2ccccc2Br)cc1 | x | x | 2.6 | 43.8* | 1.4
COc1ccc(NC2CCCN(C(=O)CN3C(=O)c4ccccc4C3=O)C2)cc1OC (stereo not given) | -4.1 | -9.1 | -0.2 | -0.2 | 13.7
CCN(CC)Cc1c(O)c(Cl)cc2c(C)c(C)c(=O)oc12 | 1.5 | -3.9 | 3.7 | 0.8 | -9.7
COc1ccc(NC(=O)Nc2ccc([N+](=O)[O-])cc2)cn1 | 50.8* | 82.5* | -11.9 | 57.8* | -6.3
O=C(CC1N=C2c3ccccc3N=C(SCc3ccc(F)cc3)N2C1=O)NCc1ccco1 (stereo not given) | 3.9 | 27.6 | -3.4 | 10.1 | 7.3
SMILES | PABP FP inh | eIF4H FP inh | MT1-MMP act inh | PABP1 MLLE inh | SKN-1 inh
COc1ccc(CNC(=O)CNC(=O)c2ccc(Br)o2)cc1OC | 28.7 | -2.0 | 0.0 | -8.4 | 10.1
Cc1ccc(-c2cc(-c3ccccc3)c3c(N)c(S(C)(=O)=O)sc3n2)cc1 | 125.4* | 105.0* | -7.9 | 7.9 | 15.5
CC(C)Oc1ccc(C2C(C#N)=C(N)Oc3c2oc(CO)cc3=O)cc1 (stereo not given) | -7.6 | 43.1 | -6.2 | 3.3 | 3.3
O=C(CN1CCN(c2ccccn2)CC1)Nc1ccc(Oc2ccccc2)cc1 | 52.4 | + | 4.9 | 4.0 | -11.6
CCCc1cc(=O)oc2c(CN3CCCC3)c(O)ccc12 | 33.3 | 31.0 | -0.2 | 1.9 | 17.7
CCCCc1cc(=O)oc2cc(C)cc(OCC(=O)NCc3cccnc3)c12 | -7.3 | -10.8 | -3.2 | 12.3 | -3.8
Cc1cccc(NC(=O)CN2CCN(C(=O)c3oc4c(Cl)cccc4c3C)CC2)c1C | x | x | -1.2 | 12.1 | 15.2
O=C(Nc1nnc(C2CCCCC2)s1)C1CC(=O)N(c2ccccc2)C1 (stereo not given) | -6.2 | -3.3 | 1.1 | 10.8 | 18.9
C[C@@H]1[C@@H](Sc2ccccc2)CC(=O)O[C@@H]1c1ccc(-c2ccccc2)cc1 | x | x | 1.7 | 44.1* | 3.1
Cc1ccc(OCC(=O)N2CCN(S(=O)(=O)c3ccccc3)CC2)c([N+](=O)[O-])n1 | 104.0* | u | 4.5 | -7.8 | 6.8
O=C(Nc1ccccc1N1CCOCC1)c1cc(-c2ccco2)nc2ccccc12 | 32.3 | 81.5* | -16.0 | 8.2 | 12.2
CC1(OC(=O)CCc2ccccc2)C(=O)C=C2C=C(c3ccc(C#N)cc3)N(C3CC3)C=C2C1=O (stereo not given) | 38.3* | 64.7 | 5.2 | -20.6 | -0.9
O=C(Nc1ncc2c(n1)-c1ccccc1OC2)c1cccc([N+](=O)[O-])c1 | 7.4 | 3.4 | -3.2 | -7.9 | -8.9
CC1CC1C(=O)OCC(=O)Nc1cc(S(=O)(=O)N2CCCCC2)ccc1Cl (stereo not given) | x | x | 1.7 | 10.0 | 1.1
CCCCn1c(N)c(N(CCOC)C(=O)c2ccc(Cl)c(S(=O)(=O)N3CCCCC3)c2)c(=O)[nH]c1=O | x | x | -0.3 | -22.8 | -3.2
CC(C)Cc1nnc(NC(=O)Cc2cccs2)s1 | 55.3* | 73.7* | -2.9 | -58.3 | 10.1
C[C@H]1CN([C@@H](C)CO)C(=O)c2cccc(NC(=O)Nc3ccc(F)cc3)c2O[C@@H]1CN(C)Cc1ccc(C(=O)O)cc1 | x | x | -0.1 | 7.5 | 2.5
CN1CCN(c2nc3nonc3nc2N2CCN(C)CC2)CC1 | 99.6* | 80.2* | 4.3 | 24.8 | -11.2
O=C(O)Cc1ccc(NC(=S)Nc2ccc(Br)cc2Cl)cc1 | -6.3 | 0.6 | 0.8 | 24.2 | 2.3
CCOc1ccc(/C=C/C2=Cc3c(sc(NC(=O)CSc4n[nH]c(N)n4)c3C#N)C(C)(C)C2)cc1 | u | u | -47.7 | -53.1 | 36.5*
CCC(C)c1ccc(NC(=O)COc2c(F)c(F)c(C(F)(F)F)c(F)c2F)cc1 (stereo not given) | 117.3* | + | -2.7 | -6.7 | 13.7
COc1cccc(Cn2cc(N)cn2)c1 | -6.3 | -8.1 | 3.7 | 16.7 | 3.9
COC(=O)CCCC1=CC2=CC(=O)C(C)(OC(=O)c3cccs3)C(=O)C2=CN1CCN1CCOCC1 (stereo not given) | 63.5* | 115.2 | 12.5 | 22.9 | 33.6
CCN1C/C(=C/c2ccc(N3CCOCC3)cc2)C(=O)/C(=C/c2ccc(N3CCOCC3)cc2)C1 | 23.3 | u | -137.6 | -152.0 | 29.2
CCCOc1ccc(-c2nnc(-c3ccco3)o2)cc1 | 0.2 | -3.4 | 4.3 | -1.2 | 78.6*
CCOC(=O)N1CCN(C(=O)Nc2ccccc2)CC1 | -1.0 | 2.3 | 6.2 | 8.0 | -8.0
COc1ccc(-n2c(NC(=O)c3ccco3)c(C#N)c3nc4ccccc4nc32)cc1 | -7.8 | 4.5 | -90.0 | -55.3 | -7.9
CSC(C(=O)c1cc2ccccc2o1)c1ccccc1 (stereo not given) | x | x | -2.7 | -3.8 | 7.6

Bioassay records: PubChem, Sanford-Burnham Center for Chemical Genomics
